Reference: publication PMC12265513 (bioRxiv, 2025)
Peptide text beside a SMILES is read from it. * marks the point of attachment. FITC = O=C1OC2(c3ccc(O)cc3Oc3cc(O)ccc32)c2ccc(NC(=S)*)cc21; Ahx = NCCCCCC(=O)O

Legend:
[1] = biological target: GST-fused construct of the NEDD9-SH3 domain (Homo sapiens, UniProt Q14511); test: Fluorescence polarization, direct binding of FITC-labeled pep01 probe
HPAECs = test: Anti-collagen III immunofluorescence in HPAECs; type: cell-based, human; details: 24 hr, n=3
Procedure, shortened: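 HPAECs grown on glass chamber slides were exposed to test compound for 24 hr. They were then fixed in 4% formalin in PBS and blocked with 10% goat albumin in PBS for 1 hr at room temperature. Primary antibody (1:100) was applied overnight at 4°C. Collagen III deposition and NEDD9-positive cells were scored by immunofluorescence.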

NEDD9 = NEDD9 immunoblot in HPAECs; type: cell-based, human; details: 50-200 μM for 30-120 min, basal conditions, vs vehicle, n=3
Procedure, shortened: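 Confluent HPAECs in EBM-2 medium received test compound from a 10 mM DMSO stock, with DMSO as vehicle, for 30, 60 or 120 min. Lysates were immunoblotted with anti-NEDD9 (1:1000) overnight at 4°C, then peroxidase secondary and ECL detection.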

NEDD9-SMAD3 complex = NEDD9-SMAD3 complex formation; type: cell-based, human; details: H2O2 (500 μM) for 20 min, n=3
Procedure, shortened: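 HPAECs were treated with 500 μM H2O2 for 20 min with or without test compound. The complex was measured two ways. One was anti-NEDD9 immunoprecipitation followed by anti-SMAD3 immunoblot. The other was proximity ligation with mouse anti-NEDD9 and rabbit anti-SMAD3, normalised to total NEDD9 expression. n=3.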

BRAF-RBD = test: Intact MS counter screen; type: binding; details: deconvoluted MS
Procedure, shortened: (§1)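 Dual screen: NEDD9-SH3 (1-64) and BRAF-RBD, each at 1 μM, were mixed in one reaction with 100 μM covalent fragment. Controls were 100 μM iodoacetamide or 1% DMSO. Buffer was 50 mM HEPES pH 7.4, 100 mM NaCl, 4 h at 21°C. Reactions were quenched to 0.2% formic acid and read by RapidFire QTOF MS. Hits formed a single adduct on NEDD9-SH3 at least two-fold greater than on BRAF-RBD.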

NEDD9-SH3 (1-64) = test: Intact protein mass spectrometry, covalent modification of the SH3 domain; type: binding; details: intact MS and 2-D NMR
Procedure, shortened: as §1

Work on C[C@H](NC(=O)[C@H](CCC(=O)O)NC(=O)[C@H](CC(=O)O)NC(=O)CCCCCNC(=S)Nc1ccc2c(c1)C(=O)OC21c2ccc(O)cc2Oc2cc(O)ccc21)C(=O)N1CCC[C@H]1C(=O)N1CCC[C@H]1C(=O)N[C@@H](CCCCN)C(=O)N1CCC[C@H]1C(=O)N[C@@H](CO)C(=O)N[C@@H](CCCNC(=N)N)C(=O)N1CCC[C@H]1C(=O)NCC(=O)N[C@@H](Cc1ccc(O)cc1)C(=O)N1CCC[C@H]1C(=O)N[C@@H](CO)C(N)=O [FITCylated pep01] ({FITC-Ahx}-DEAPPKPSRPGYPS-NH2) yielded a Kd [1] of 4 µM.
With C=CC(=O)Nc1cc(C(F)(F)F)cc(C(F)(F)F)c1 [Fragment 1, N-[3,5-Bis(trifluoromethyl)phenyl] acrylamide] the “fibrosis in cellulo by anti-collagen III immunofluorescence” value (HPAECs) was “decreased fibrosis”, the “NEDD9 protein quantity by immunoblot” value (NEDD9) was “decreased NEDD9 protein quantity” and the NEDD9-SMAD3 complex formation (NEDD9-SMAD3 complex) was “restored NEDD9-SMAD3 complex formation”.
C[C@@H]1CCN(C(=O)CCl)[C@@H](C(N)=O)C1 [Fragment 2, (2R,4R)-1-(2-chloroacetyl)-4-methylpiperridine-2-carboxamide] was tested, and the BRAF-RBD modification (BRAF-RBD) was “did not show BRAF-RBD modification” and the “adduct formation to NEDD9-SH3” value (NEDD9-SH3 (1-64)) was “dose- and time-dependent increase in adduct formation”.
